Laboratory results published in ChEMBL document CHEMBL4014337, “Antimalarial Inhibitors Targeting Serine Hydroxymethyltransferase (SHMT) with in Vivo Efficacy and Analysis of their Binding Mode Based on X-ray Cocrystal Structures” (J Med Chem, 2017).

Experiments:
[1] = Partition coefficient, logD of compound at pH 7.4 by HPLC analysis; assay type: physicochemical; conditions: octanol/water
How it was run: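 logD at pH 7.4 measured by HPLC.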

[2] = Kinetic solubility of the compound in pH 6.5 phosphate buffer after 30 mins by nephelometry; assay type: physicochemical; conditions: pH 6.5, 0.5 h
[3] = Kinetic solubility of the compound in pH 2 HCl after 30 mins by nephelometry; assay type: physicochemical; conditions: buffer, pH 2, 0.5 h
Salmonella typhimurium = experiment: Mutagenicity in Salmonella typhimurium TA98 assessed as increase in number of revertant colonies at 1250 to 5000 ug/ml in absence of ariclor-induced rat liver S9 fraction by Ames test relative to control; assay type: toxicity; conditions: salmonella enterica subsp. enterica serovar typhimurium
How it was run: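 Ames plate incorporation test run in two independent experiments across five Salmonella strains, with and without metabolic activation. Revertant colonies were counted per plate and compared with concurrent vehicle controls. A reproducible increase of ≥2-fold in revertant colony number over vehicle control was scored as evidence of mutagenicity.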

[4] = Cytotoxicity against human HepG2 cells after 72 hrs by CyQuant-Direct reagent based fluorescence assay; assay type: cell-based

Row | SMILES | logD [1] | Kinetic_solubility [2] | Kinetic_solubility [3] | fold change (FC) (Salmonella typhimurium) | IC20 at 72 h [4] [µM]
1 | Cc1[nH]nc2c1C(c1cc(C#N)cc(-c3cccc(C(=O)O)c3)c1)(C(C)C)C(C#N)=C(N)O2 (racemic) | 1.4 |  |  |  | 
2 | Cc1[nH]nc2c1C(c1cc(F)cc(-c3cccc(C(=O)O)c3)c1)(C(C)C)C(C#N)=C(N)O2 (racemic) | 1.5 | Soluble | Soluble | >= 2 | 
3 | COc1ccc(-c2cc(C(F)(F)F)cc(C3(C(C)C)C(C#N)=C(N)Oc4n[nH]c(C)c43)c2)cc1C(=O)O (racemic) | 1.7 | Soluble | Soluble |  | 
4 | Cc1[nH]nc2c1C(c1cc(-c3cccc(C(=O)O)c3)cc(C(F)(F)F)c1)(C(C)C)C(C#N)=C(N)O2 (racemic) | 1.8 |  |  |  | 
5 | Cc1[nH]nc2c1C(c1cc(-c3cccnc3)cc(C(F)(F)F)c1)(C(C)C)C(C#N)=C(N)O2 (racemic) |  |  |  |  | 18.9
6 | Cc1[nH]nc2c1C(c1cc(F)cc(-c3ccncc3)c1)(C(C)C)C(C#N)=C(N)O2 (racemic) |  | Soluble | Soluble |  | 

Now from value to compound, other results behind:

Row | logD [1] | Kinetic_solubility [2] | Kinetic_solubility [3] | SMILES | fold change (FC) (Salmonella typhimurium) | IC20 at 72 h [4] [µM]
7 | 1.2 |  |  | Cc1[nH]nc2c1C(c1cc(F)cc(N3CCC(C(=O)O)CC3)c1)(C(C)C)C(C#N)=C(N)O2 (racemic) |  | 
8 |  | Soluble | Soluble | Cc1[nH]nc2c1C(c1cc(F)cc(N3CCOCC3)c1)(C(C)C)C(C#N)=C(N)O2 (racemic) |  | 
9 |  | Soluble | Soluble | Cc1[nH]nc2c1C(c1cc(N3CC4CCCC4C3)cc(C(F)(F)F)c1)(C(C)C)C(C#N)=C(N)O2 (racemic) |  | 
10 | 1.6 | Soluble | Soluble | Cc1[nH]nc2c1C(c1cc(N3CCC(C(=O)O)CC3)cc(C(F)(F)F)c1)(C(C)C)C(C#N)=C(N)O2 (racemic) |  | 
11 |  | Soluble | Soluble | Cc1[nH]nc2c1C(c1cc(N3CCS(=O)(=O)CC3)cc(C(F)(F)F)c1)(C(C)C)C(C#N)=C(N)O2 (racemic) |  | 
